The source of these data is PMC9839614 (Cancer cell, 2022).

The conditions of series [1]: first-in-human study, advanced solid tumors; cited from earlier work.
Series [2] concerns venetoclax-resistant MOLM-13 cell lines. The series is described as follows: Drug treatment IC50 measurement. The format is cell-based, human. The method in brief: (§1)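 MOLM-13 cells (parental or venetoclax-resistant) were plated and exposed to the test compound across a range of concentrations, with at least three technical replicates per concentration per cell line. Viability was read by CellTiter-Glo luminescence. IC50 was calculated from technical triplicates within each experiment, over n=3 experiments, and reported as mean with SEM.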

Series [3] relates to MOLM-13 parental cells. The series is described as follows: Drug treatment IC50 measurement. The format is cell-based. Particulars: Homo sapiens, MOLM-13, read-out: IC50 (cell viability). The method in brief: as §1
In series [4] the test system is RNA splicing in MOLM-13 cells. The series is described as follows: RNA-seq alternative splicing analysis. The format is cell-based, human. The conditions noted are these: 48 hours, SM09419 100 nM, venetoclax 10 nM. The method in brief: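 Total RNA was extracted from MOLM-13 cells with an RNeasy column kit for RNA-seq. Before downstream analysis, FASTQ reads were trimmed of sequencing adapters and of low-quality reads (Q<15).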

Regarding `CN1CCN(c2cc(C(=O)Nc3cc4cc(-c5cnn(C)c5)ccc4cn3)ccn2)CC1` [Cirtuvivint], the “Grade 3 anemia rate” value in series [1] is on record as under 15%.

With `CC1(C)CCC(CN2CCN(c3ccc(C(=O)NS(=O)(=O)c4ccc(NCC5CCOCC5)c([N+](=O)[O-])c4)c(Oc4cnc5[nH]ccc5c4)c3)CC2)=C(c2ccc(Cl)cc2)C1` [venetoclax], the IC50 (in general, the concentration that gives 50% inhibition) was over 0.099 µM in series [2] (Homo sapiens, MOLM-13, 504 h, read-out: IC50 (cell viability)) and about 0.015 µM in series [3]. In addition, in series [2] (venetoclax-resistant vs parental MOLM-13), the “IC50 of resistant cell lines relative to parental cells” value was “approximately six times greater”. For the same compound, the “Effect on RNA splicing” value in series [4] was “no significant effects on RNA splicing”.
